# High-throughput results from PubChem.
# Compounds with a hit are over-represented: about 1.5% of the library has one in this group of screens.
# ABCG2 block = blocks JC-1 efflux by human ABCG2 transporter; 0.1% of 190,000 active; Q9UNQ0; IgMXP3 cells, flow cytometry; inhibition, % at 6.6 µM; AID 1325;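 active = inhibition above 80%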;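 note: 0% = DMSO and 100% = nicardipine control wells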
#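 test system = two drug-resistant human cell lines, ABCG2 and ABCB1 | amount = 3 million cells/mL final, two lines in 1:1 ratio | reagent = JC-1 transporter substrate | doses = one concentration, 6.6 µM final | incubation = 10 min at 25 °C | signal = flow cytometric JC-1 green MFI at 530 nm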
# EP2 antag = blocks the human prostaglandin E2 receptor EP2; P43116; inhibition, % at 25 µM; 0.52% of 260,000 active; AID 1422; C6 glioma cells expressing human EP2, cAMP TR-FRET; cells stimulated with saturating PGE2;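 active = percent inhibition above 40 after rounding to a whole number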;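 note: rat C6 glioma host cells with rolipram phosphodiesterase inhibitor present; the protocol text gives 20 µM as final concentration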
# RBBP9 inhibitor = blocks human serine hydrolase RBBP9; inhibition, % at 7.94 µM; O75884; 0.2% of 220,000 active; recombinant RBBP9, FP-Rh probe fluorescence polarization;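 active = inhibition above the campaign mean of all tested compounds plus 3 SD, cut at about 14% in these data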;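 note: plate controls were DMSO wells with RBBP9 for no effect and wells lacking RBBP9 protein for full effect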
# Target sequence (O75884 whole entry, looked up): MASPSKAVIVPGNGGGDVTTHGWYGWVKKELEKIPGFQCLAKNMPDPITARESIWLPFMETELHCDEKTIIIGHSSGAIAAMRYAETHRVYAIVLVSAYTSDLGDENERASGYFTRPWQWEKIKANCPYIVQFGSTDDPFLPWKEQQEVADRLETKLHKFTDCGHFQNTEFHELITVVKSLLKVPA
#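 Controls: DMSO-treated enzyme wells and wells lacking RBBP9 | Material: RBBP9 protein | Technique: Fluorescence polarization | Replication: Single well per compound, no replicates | Buffer or medium: Tris-NaCl-Pluronic buffer, pH 8.0 | Timing: 30 min compound preincubation, 45 min probe labeling, 25 °C | Read-out basis: Percent inhibition from mP, scaled between DMSO and no-protein wells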
# EP2 modulator = EP2 receptor (human) modulation | EP2-expressing cells, cAMP HTRF FRET, PGE2 co-stimulation | 0.83% of 260,000 active | P43116 | induction, % at 25 µM;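 active = compounds whose cAMP rise, as percent of the full-agonist control response, exceeds 60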;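 note: rat C6 glioma line stably carrying human EP2 under a CMV promoter; the protocol text gives 20 µM as final concentration; 100% = response of wells given 1 µM PGE2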
# ABCB1 inh = inhibitors of human ABCB1 transporter, ABCG2 counter-screen | CCRF-Adr cells, JC-1 efflux, flow cytometry | inhibition, % at 6.6 µM | 0.067% of 190,000 active | AID 1326 | P08183; in the data active = inhibition above about 40%;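 note: 0% = vehicle and 100% = reference inhibitor; higher value means more JC-1 retained so stronger ABCB1 efflux block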
# Starred values were filed as active, the others as inactive; nt = not tested or not shown; ! = not active in a repeat.
SMILES,ABCG2 block,EP2 antag,RBBP9 inhibitor,EP2 modulator,ABCB1 inh
O=C(CSc1nc(COc2ccccc2)nc2sc3c(c12)CCCC3)Nc1nccs1,nt,7.9,nt,-16.3,nt
CCC(=O)N1c2ccc(-c3csc(NC(=O)c4ccccc4Cl)n3)cc2CC1C (configuration not stated),nt,94.1*,nt,26.6,nt
CC1(C)[C@@H]2CC[C@@]1(CS(=O)(=O)Nc1ccccc1)C(=O)C2,nt,50.6*,nt,23.6,nt
CC1=NOC(=O)/C1=C/c1ccc2c(c1)OCO2,-1.5,61.2*,-8.6,-66.2,0.1
O=c1oc2ccc3ccccc3c2cc1-c1nnc(-c2ccc(Cl)cc2)o1,nt,8.5,nt,-12.3,nt
CCN(CC)C(=S)SSC(=S)N(CC)CC,0.0,60.2*!,1.1,-35.9,-0.1
c1ccc(SC(Sc2ccccc2)c2ccc3c(c2)OCO3)cc1,nt,41.5*,nt,27.4,nt
Cn1c(C(=O)NCCC2=CCCCC2)cc2c(=O)n3ccccc3nc21,0.9,12.1,-1.1,63.2*,0.1
Cc1cc(C(=O)NCC(=O)OCC(=O)NCCc2ccccc2)ccc1[N+](=O)[O-],44.0,6.7,-5.3,5.9,1.9
Cc1ccnn1CCC(=O)N1C[C@H](C(=O)O)[C@@H](c2ccc(F)cc2)C1,nt,nt,nt,0.3,nt
COCc1nc2ccccc2n1Cc1ccc(C)cc1,nt,11.7,nt,11.2,nt
COC(=O)c1c(NC(=O)CN2CCOCC2)sc2c1CCC(C)C2 (configuration not stated),10.6,5.3,-7.8,61.4*,1.9
O=C(Nc1ccccc1O)c1ccc(Br)o1,nt,6.8,nt,-57.2,nt
CC1(C)C2CCC1(CS(=O)(=O)N1CCOCC1)C(=O)C2 (configuration not stated),0.1,96.3*,3.0,-0.3,0.0
C[C@H](CCC(=O)NN)[C@@H]1CC[C@@H]2[C@H]3CC[C@H]4C[C@@H](O)CC[C@]4(C)[C@@H]3CC[C@]21C,nt,48.9*,nt,21.4,nt
N#CCC(=O)c1nsc(Cl)c1Cl,nt,11.8,nt,4.3,nt
COc1ccc2c(c1)CN([C@H](C)[C@@H]1CC[C@@H]3[C@H]4CC[C@H]5C[C@@H](O)CC[C@]5(C)[C@@H]4CC[C@]31C)CO2,nt,60.7*,nt,-25.1,nt
Oc1ccc(N=Cc2ccc(O)c(O)c2)cc1,-1.1,8.9,-2.6,-11.0,-0.4
Cc1sc(NC(=O)CCn2cnc3ccccc3c2=O)nc1-c1ccc(Cl)cc1,nt,7.0,nt,22.3,nt
CC1(c2ccccc2)CC(C)(C)N2C(=O)C3(C(C#N)=C(N)Oc4cc(O)ccc43)c3cccc1c32 (configuration not stated),-0.3,3.7,-10.1,61.5*,-0.1
CCOc1ccc(NC(=S)N(CCCO)Cc2cc3ccc(C)c(C)c3[nH]c2=O)cc1,nt,10.7,nt,-26.6,nt
C/C(=N\Nc1nc(N2CCCCC2)nc(N2CCOCC2)n1)c1ccccc1O,4.9,10.2,-8.6,64.4*,0.5
Cc1cc(-c2cncnc2C2CCCN(C(=O)c3ccc4c(c3)OCO4)C2)on1 (configuration not stated),nt,nt,nt,11.4,nt
Cc1ccc(N=Nc2c(O)c3ccccc3[nH]c2=O)c(S(=O)(=O)N(C)C)c1,nt,48.1*!,0.6,-17.5,nt
O=c1c2ccccc2nc(-c2cccs2)n1-c1cccc2ccccc12,-6.7,10.4,-4.6,62.4*,-0.7
SMILES,ABCG2 block,EP2 antag,RBBP9 inhibitor,EP2 modulator,ABCB1 inh
CN1CCN(C(=O)[C@H]2C[C@@H](c3ccc(F)cc3)NS(=O)(=O)N2C)CC1,nt,nt,nt,-7.5,nt
CC(=O)c1cccc(S(=O)(=O)N(Cc2cc3cc(C)ccc3[nH]c2=O)C2CCCCC2)c1,nt,14.7,nt,-0.5,nt
CCCS(=O)(=O)N1CCC(n2nc(-c3ccoc3C)oc2=O)CC1,nt,9.6,nt,-22.6,nt
O=C(CCn1ncc2ccccc21)N1CCCC1c1nc2ccccc2[nH]1 (configuration not stated),nt,nt,nt,-0.8,nt
CCN(CC)CCN(Cc1cc2ccc(C)c(C)c2[nH]c1=O)C(=S)NCCCN(C)C,nt,15.4,nt,-4.6,nt
CCc1cc2cc(C)cc(C)c2nc1SCC(=O)NCc1ccc2c(c1)OCO2,nt,14.0,nt,70.3*,nt
Cc1ccc2[nH]c(=O)c(CN(Cc3nnnn3C3CCCC3)CC3CCCO3)cc2c1 (configuration not stated),nt,12.4,nt,-0.7,nt
CC(=O)c1sc(C(C)(C)C)cc1NC(=O)c1ccccc1C(=O)O,nt,20.4,-5.2,76.9*,nt
COc1ccc(Br)cc1-c1nc(CCl)cs1,4.8,30.3,-0.3,63.2*,0.2
O=C(O)/C(=C\c1ccccc1)c1ccccc1,nt,2.4,-8.3,10.7,nt
Cc1ccc2[nH]c(=O)c(CN(Cc3ccccc3Cl)Cc3nnnn3C3CCCC3)cc2c1,nt,5.2,nt,73.9*,nt
O=C(Cc1cccs1)N(Cc1cccs1)C1(C(=O)NC2CCCC2)CCCCC1,-0.7,8.7,-2.4,34.4,0.6
